In ChEMBL document CHEMBL3272238, “Synthesis and biological evaluation of fragmented derivatives of tetrahydroisoquinolines. 3. Trimetoquinol studies” (J Med Chem, 1976):
The source made the active and inactive calls.

Assays:
Cavia porcellus [1] = species: Cavia porcellus; experiment: Chronotropic activity in guinea pig atrium assessed as increase in atrial rate by force displacement transducer analysis; assay type: functional, tissue-based; settings: Cardiac atrium
In short: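 Isolated right atrium given cumulative test doses, with rate recorded over 3 min per dose at 1- and 3-min readings. Chronotropic responses were expressed relative to the maximum from 10⁻⁵ M isoproterenol added at the end of each run. ED₅₀ (half-maximal) was taken from individual plots.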

Rattus norvegicus = species: Rattus norvegicus; experiment: Induction of lipolysis in Sprague-Dawley rat fat cells assessed as increase in glycerol level at 10^-8 to 10^-4 M; assay type: functional
In short: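 Fat cells from epididymal tissue of nonfasted male rats (200–250 g) were isolated by collagenase digestion in Krebs bicarbonate with 3% BSA. Drug (1×10⁻⁸–3×10⁻⁴ M) was incubated 1 h at 37° in air, stopped with equal-volume 10% TCA, and glycerol assayed. Release was normalized to 10⁻⁶ M isoproterenol maximum; mean of N=3 ± SEM.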

Cavia porcellus [2] = species: Cavia porcellus; experiment: Agonist activity at beta-adrenoceptor in guinea pig trachea assessed as […] of carbachol-induced contraction by force-displacement transducer analysis; assay type: tissue-based
In short: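 Tissue strips held at 1 g tension in Krebs bicarbonate-glucose solution at 37°, equilibrated 1-1.5 h, then drug-induced tension changes recorded isometrically. Cumulative log-concentration curves were built, and the ED₅₀ (concentration giving half-maximal response) was read from each curve.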

Measured: Activity

COc1cc(C[C@@H]2NCCc3cc(O)c(O)cc32)cc(OC)c1OC (racemic)
active: Cavia porcellus [1] | Rattus norvegicus | Cavia porcellus [2]

CCNC(Cc1cc(OC)c(OC)c(OC)c1)c1ccc(O)c(O)c1 (stereo not given)
active: Cavia porcellus [1] | Rattus norvegicus | Cavia porcellus [2]

CNC(Cc1cc(OC)c(OC)c(OC)c1)c1ccc(O)c(O)c1 (stereo not given)
active: Cavia porcellus [1] | Rattus norvegicus | Cavia porcellus [2]

COc1cc(CC(N)c2ccc(O)c(O)c2)cc(OC)c1OC (stereo not given)
active: Cavia porcellus [1] | Rattus norvegicus | Cavia porcellus [2]

COc1cc(CC(NC(C)C)c2ccc(O)c(O)c2)cc(OC)c1OC (stereo not given)
active: Cavia porcellus [1] | Rattus norvegicus | Cavia porcellus [2]
